According to PMC6720533 (Biomolecules & Therapeutics, 2019):

How the values were obtained:
PKBα = PKBα (Homo sapiens, UniProt P31749); assay: Kinase activity screening; type: biochemical; details: FX-9 at 2.5 μM, ATP at Km (155 μM)
Outline: (§1)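 Radiometric substrate-phosphorylation screen covering a panel of 58 human kinases run by a contract service. […] Activity is given as a percentage of mean activity in positive control samples (100%). Values <30% were scored strong hits, 30–70% partial hits and >70% no hit.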

CDK7/cyclinH/MAT1 = CDK7/cyclinH/MAT1 (Homo sapiens, UniProt P50613); assay: Kinase activity screening; type: biochemical; details: FX-9 at 2.5 μM, ATP at Km (90 μM)
Outline: as §1

SEM cells = assay: WST-1 metabolic activity assay; type: cell-based; details: Homo sapiens, 72 h, read-out: metabolic activity
Outline: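 Test compound came from a 10 mM DMSO stock. Cells were seeded at 5×10^4/well in triplicate with 5 or 10 μM final compound; controls got matched DMSO. After 72 h at 37°C, 5% CO2, WST-1 was added for a further 3 h. Absorbance was read at 450 nm (reference 620 nm), and metabolic activity given as % of DMSO control.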

IGF-1R = IGF-1R (Homo sapiens, UniProt P08069); assay: Kinase activity screening; type: biochemical; details: FX-9 at 2.5 μM, ATP at Km (200 μM)
Outline: as §1

EphA5 = EphA5 (Homo sapiens, UniProt P54756); assay: Kinase activity screening; type: biochemical; details: FX-9 at 2.5 μM, ATP at Km (10 μM)
Outline: as §1

CDK9/cyclin T1 = CDK9/cyclin T1 (Homo sapiens, UniProt P50750); assay: Kinase activity screening; type: biochemical; details: FX-9 at 2.5 μM, ATP at Km (45 μM)
Outline: as §1

SAPK2a = SAPK2a (Homo sapiens, UniProt Q16539); assay: Kinase activity screening; type: biochemical; details: FX-9 at 2.5 μM, ATP at Km (90 μM)
Outline: (§2)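 Radiometric kinase-panel screen of 58 human kinases, measuring substrate phosphorylation. […] Activity is given as % of the mean positive-control kinase activity (100%). Below 30% counts as a strong hit, 30–70% as a partial hit, and above 70% as no hit.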

Jurkat cells [1] = assay: Proliferation, viable cell count by trypan blue exclusion; type: cell-based, human; details: 72 h
Outline: (§3)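 Human B-ALL (SEM, RS4;11) and T-ALL (Jurkat, CEM) lines were grown with 10% heat-inactivated FBS and penicillin/streptomycin at 37°C, 5% CO2. Cells took test compound at 0.1–5.0 μM (methods: 0.5–5.0 μM) or DMSO for up to 72 h. Viable cells were counted by trypan blue exclusion and expressed relative to control (100%). IC50 came from three separate experiments, each in triplicate.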

PI3 Kinase (p110a/p85a) = PI3 Kinase (p110a/p85a) (Homo sapiens, UniProt P42336); assay: Kinase activity screening; type: biochemical; details: FX-9 at 2.5 μM, ATP at Km (200 μM)
Outline: as §1

CK2α2 = CK2α2 (Homo sapiens, UniProt P19784); assay: Kinase activity screening; type: biochemical; details: FX-9 at 2.5 μM, ATP at Km (10 μM)
Outline: as §1

IKKα = IKKα (Homo sapiens, UniProt O15111); assay: Kinase activity screening; type: biochemical; details: FX-9 at 2.5 μM, ATP at Km (10 μM)
Outline: as §1

MEK1 = MEK1 (Homo sapiens, UniProt Q02750); assay: Kinase activity screening; type: biochemical; details: FX-9 at 2.5 μM, ATP at Km (10 μM)
Outline: as §1

TAK1 = TAK1 (Homo sapiens, UniProt O43318); assay: Kinase activity screening; type: biochemical; details: FX-9 at 2.5 μM, ATP at Km (45 μM)
Outline: as §2

recombinant human CK2α1 = recombinant human CK2α1 (Homo sapiens, UniProt P68400); assay: CK2 kinase activity assay; type: biochemical; details: 60 min
Outline: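 Recombinant human CK2α1 (50 ng) was incubated with 2.5 μg CK2α1 substrate, 10 μM ATP, and test compound, reference inhibitor or DMSO for 60 min at room temperature. ADP-Glo reagent stopped the reaction and depleted remaining ATP. Detection reagent then converted ADP to ATP for luciferase/luciferin luminescence, which tracks the ADP formed as the measure of kinase activity.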

pAKT = assay: Western blot, SEM cells; type: cell-based, human; details: 2.5 μM or 5.0 μM, 48 h
Outline: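 SEM or RS4;11 cells took DMSO, 2.5 or 5.0 μM test compound for 48 h. Cells (1–5×10^6) were lysed in RIPA buffer with sonication, run on SDS gels, blotted to PVDF and imaged by near-infrared fluorescence. Bands were normalised to GAPDH, and the phospho/total protein ratio was set relative to DMSO control (=1).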

PKG1α = PKG1α (Homo sapiens, UniProt Q13976); assay: Kinase activity screening; type: biochemical; details: FX-9 at 2.5 μM, ATP at Km (90 μM)
Outline: as §2

Jurkat cells [2] = assay: Apoptosis, Annexin V FITC / propidium iodide flow cytometry; type: cell-based, human; details: 5 μM, 72 h, DMSO 18.7%
KDR = KDR (Homo sapiens, UniProt P35968); assay: Kinase activity screening; type: biochemical; details: FX-9 at 2.5 μM, ATP at Km (90 μM)
Outline: as §1

Pim-1 = Pim-1 (Homo sapiens, UniProt P11309); assay: Kinase activity screening; type: biochemical; details: FX-9 at 2.5 μM, ATP at Km (90 μM)
Outline: as §2

LOK = LOK (Homo sapiens, UniProt O94804); assay: Kinase activity screening; type: biochemical; details: FX-9 at 2.5 μM, ATP at Km (120 μM)
Outline: as §1

CEM cells = assay: Proliferation, viable cell count by trypan blue exclusion; type: cell-based, human; details: 72 h
Outline: as §3

CDK6/cyclinD3 = CDK6/cyclinD3 (Homo sapiens, UniProt Q00534); assay: Kinase activity screening; type: biochemical; details: FX-9 at 2.5 μM, ATP at Km (200 μM)
Outline: as §1

EphB4 = EphB4 (Homo sapiens, UniProt P54760); assay: Kinase activity screening; type: biochemical; details: FX-9 at 2.5 μM, ATP at Km (10 μM)
Outline: as §1

CDK1/cyclinB = CDK1/cyclinB (Homo sapiens, UniProt P06493); assay: Kinase activity screening; type: biochemical; details: FX-9 at 2.5 μM, ATP at Km (45 μM)
Outline: as §1

Aurora-A = Aurora-A (Homo sapiens, UniProt O14965); assay: Kinase activity screening; type: biochemical; details: FX-9 at 2.5 μM, ATP at Km (15 μM)
Outline: as §1

mTOR = mTOR (Homo sapiens, UniProt P42345); assay: Kinase activity screening; type: biochemical; details: FX-9 at 2.5 μM, ATP at Km (70 μM)
Outline: as §2

Plk3 = Plk3 (Homo sapiens, UniProt Q9H4B4); assay: Kinase activity screening; type: biochemical; details: FX-9 at 2.5 μM, ATP at Km (70 μM)
Outline: as §2

CaMKI = CaMKI (Homo sapiens, UniProt Q14012); assay: Kinase activity screening; type: biochemical; details: FX-9 at 2.5 μM, ATP at Km (200 μM)
Outline: as §1

Sequence of recombinant human CK2α1 (P68400 whole entry): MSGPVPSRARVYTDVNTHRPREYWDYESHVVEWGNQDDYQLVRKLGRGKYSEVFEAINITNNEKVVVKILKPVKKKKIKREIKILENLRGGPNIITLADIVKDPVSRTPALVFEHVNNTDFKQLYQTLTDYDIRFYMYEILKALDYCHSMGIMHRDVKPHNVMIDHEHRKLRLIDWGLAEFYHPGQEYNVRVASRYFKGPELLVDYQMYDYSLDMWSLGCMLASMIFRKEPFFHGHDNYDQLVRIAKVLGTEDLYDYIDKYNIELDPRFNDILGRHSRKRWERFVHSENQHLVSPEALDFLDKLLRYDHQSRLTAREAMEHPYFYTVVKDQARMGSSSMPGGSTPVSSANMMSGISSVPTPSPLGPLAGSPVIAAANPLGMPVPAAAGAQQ
Sequence of CDK6/cyclinD3 (Q00534 whole entry): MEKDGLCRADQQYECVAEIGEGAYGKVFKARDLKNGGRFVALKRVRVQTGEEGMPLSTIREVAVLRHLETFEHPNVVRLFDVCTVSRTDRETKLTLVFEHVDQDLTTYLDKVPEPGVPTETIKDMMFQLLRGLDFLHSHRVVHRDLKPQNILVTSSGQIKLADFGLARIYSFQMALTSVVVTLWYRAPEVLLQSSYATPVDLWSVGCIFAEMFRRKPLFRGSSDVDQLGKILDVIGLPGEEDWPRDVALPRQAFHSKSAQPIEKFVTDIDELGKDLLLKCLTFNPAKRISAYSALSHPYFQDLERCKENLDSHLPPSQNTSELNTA
Sequence of CDK6/cyclinD3 (P30281 whole entry partner): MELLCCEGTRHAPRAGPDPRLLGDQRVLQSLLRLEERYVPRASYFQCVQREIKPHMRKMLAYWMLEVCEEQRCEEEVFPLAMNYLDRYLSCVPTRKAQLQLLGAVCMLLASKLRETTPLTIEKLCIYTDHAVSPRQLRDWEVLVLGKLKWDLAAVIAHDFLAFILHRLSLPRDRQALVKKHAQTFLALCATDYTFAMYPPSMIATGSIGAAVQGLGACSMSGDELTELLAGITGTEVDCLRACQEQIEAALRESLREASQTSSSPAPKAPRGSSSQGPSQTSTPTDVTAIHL
Sequence of PKG1α (Q13976 whole entry): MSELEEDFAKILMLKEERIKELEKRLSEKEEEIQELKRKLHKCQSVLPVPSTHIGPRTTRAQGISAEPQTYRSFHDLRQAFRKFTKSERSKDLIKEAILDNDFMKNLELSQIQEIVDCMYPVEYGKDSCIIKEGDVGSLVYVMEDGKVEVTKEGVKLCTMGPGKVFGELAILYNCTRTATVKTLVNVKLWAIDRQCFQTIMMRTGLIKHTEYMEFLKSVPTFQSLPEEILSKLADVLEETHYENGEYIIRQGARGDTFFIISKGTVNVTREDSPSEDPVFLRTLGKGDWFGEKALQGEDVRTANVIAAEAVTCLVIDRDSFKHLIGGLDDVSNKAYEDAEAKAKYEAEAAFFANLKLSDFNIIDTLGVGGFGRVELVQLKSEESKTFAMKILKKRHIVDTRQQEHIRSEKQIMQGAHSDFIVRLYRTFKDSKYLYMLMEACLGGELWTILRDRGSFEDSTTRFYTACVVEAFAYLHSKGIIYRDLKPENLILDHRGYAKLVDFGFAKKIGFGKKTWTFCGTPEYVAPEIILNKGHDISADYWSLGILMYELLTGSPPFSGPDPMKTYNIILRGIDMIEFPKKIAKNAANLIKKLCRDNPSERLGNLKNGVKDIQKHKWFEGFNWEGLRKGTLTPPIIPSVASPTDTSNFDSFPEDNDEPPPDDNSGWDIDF
Sequence of EphB4 (P54760 16-987): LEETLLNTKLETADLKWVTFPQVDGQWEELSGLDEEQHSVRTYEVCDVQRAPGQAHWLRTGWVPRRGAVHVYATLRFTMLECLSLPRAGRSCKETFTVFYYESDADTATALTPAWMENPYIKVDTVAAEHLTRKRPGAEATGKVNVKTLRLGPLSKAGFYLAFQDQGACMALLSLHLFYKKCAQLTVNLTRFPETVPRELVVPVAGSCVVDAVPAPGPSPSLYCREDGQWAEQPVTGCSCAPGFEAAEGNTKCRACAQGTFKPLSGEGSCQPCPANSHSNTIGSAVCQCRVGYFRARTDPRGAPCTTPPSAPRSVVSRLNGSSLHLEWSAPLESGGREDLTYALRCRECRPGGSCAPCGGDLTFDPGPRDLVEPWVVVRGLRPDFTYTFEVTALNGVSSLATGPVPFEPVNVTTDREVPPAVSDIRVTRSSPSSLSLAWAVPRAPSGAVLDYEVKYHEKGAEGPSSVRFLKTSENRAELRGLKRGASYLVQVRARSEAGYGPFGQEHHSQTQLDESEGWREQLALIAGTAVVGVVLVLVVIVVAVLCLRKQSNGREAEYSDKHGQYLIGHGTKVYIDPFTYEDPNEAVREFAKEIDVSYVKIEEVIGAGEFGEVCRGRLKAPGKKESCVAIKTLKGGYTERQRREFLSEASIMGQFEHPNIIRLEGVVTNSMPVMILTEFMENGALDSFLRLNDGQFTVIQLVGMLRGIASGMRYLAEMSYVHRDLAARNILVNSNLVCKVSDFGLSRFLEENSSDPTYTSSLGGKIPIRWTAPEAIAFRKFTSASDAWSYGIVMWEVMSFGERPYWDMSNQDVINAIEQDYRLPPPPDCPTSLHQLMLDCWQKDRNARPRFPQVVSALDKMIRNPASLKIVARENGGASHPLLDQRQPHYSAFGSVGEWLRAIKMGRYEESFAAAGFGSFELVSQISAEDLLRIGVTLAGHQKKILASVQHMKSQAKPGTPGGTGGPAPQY
Sequence of Pim-1 (P11309 whole entry): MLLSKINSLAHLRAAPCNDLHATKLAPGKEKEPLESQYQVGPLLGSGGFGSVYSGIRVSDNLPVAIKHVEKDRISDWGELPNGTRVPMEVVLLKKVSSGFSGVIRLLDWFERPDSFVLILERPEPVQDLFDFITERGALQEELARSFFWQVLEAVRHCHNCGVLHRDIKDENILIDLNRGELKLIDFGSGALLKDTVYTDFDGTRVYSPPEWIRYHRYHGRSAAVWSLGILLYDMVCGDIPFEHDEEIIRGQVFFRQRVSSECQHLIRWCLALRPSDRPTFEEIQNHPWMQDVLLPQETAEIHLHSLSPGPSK
Sequence of EphA5 (P54756 25-1037): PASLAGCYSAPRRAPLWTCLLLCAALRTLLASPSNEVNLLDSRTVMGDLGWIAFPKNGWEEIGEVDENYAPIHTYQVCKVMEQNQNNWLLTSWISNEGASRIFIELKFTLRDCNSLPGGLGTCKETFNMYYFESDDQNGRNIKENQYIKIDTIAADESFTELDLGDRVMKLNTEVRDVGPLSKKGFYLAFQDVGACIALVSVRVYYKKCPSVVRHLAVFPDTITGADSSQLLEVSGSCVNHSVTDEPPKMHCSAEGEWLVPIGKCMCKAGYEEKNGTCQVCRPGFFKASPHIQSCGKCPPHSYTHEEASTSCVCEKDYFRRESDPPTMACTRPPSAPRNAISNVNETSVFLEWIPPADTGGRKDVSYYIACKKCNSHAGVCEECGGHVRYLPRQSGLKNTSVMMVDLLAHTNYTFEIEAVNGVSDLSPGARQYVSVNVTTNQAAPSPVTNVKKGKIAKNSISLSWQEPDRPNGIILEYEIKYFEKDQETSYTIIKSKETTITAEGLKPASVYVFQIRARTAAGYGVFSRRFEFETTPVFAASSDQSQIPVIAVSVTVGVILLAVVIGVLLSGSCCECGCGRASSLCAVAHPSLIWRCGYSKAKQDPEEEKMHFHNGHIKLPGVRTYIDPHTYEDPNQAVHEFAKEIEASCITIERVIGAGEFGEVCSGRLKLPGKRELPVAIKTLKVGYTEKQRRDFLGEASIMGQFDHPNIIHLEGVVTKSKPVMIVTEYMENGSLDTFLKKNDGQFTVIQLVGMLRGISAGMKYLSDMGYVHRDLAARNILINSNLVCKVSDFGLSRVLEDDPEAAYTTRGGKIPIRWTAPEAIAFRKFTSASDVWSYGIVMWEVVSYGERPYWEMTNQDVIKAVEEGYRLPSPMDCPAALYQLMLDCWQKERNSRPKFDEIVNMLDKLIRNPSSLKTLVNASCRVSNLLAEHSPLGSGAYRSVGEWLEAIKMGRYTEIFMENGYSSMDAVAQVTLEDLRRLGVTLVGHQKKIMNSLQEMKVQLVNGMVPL
Sequence of Plk3 (Q9H4B4 whole entry): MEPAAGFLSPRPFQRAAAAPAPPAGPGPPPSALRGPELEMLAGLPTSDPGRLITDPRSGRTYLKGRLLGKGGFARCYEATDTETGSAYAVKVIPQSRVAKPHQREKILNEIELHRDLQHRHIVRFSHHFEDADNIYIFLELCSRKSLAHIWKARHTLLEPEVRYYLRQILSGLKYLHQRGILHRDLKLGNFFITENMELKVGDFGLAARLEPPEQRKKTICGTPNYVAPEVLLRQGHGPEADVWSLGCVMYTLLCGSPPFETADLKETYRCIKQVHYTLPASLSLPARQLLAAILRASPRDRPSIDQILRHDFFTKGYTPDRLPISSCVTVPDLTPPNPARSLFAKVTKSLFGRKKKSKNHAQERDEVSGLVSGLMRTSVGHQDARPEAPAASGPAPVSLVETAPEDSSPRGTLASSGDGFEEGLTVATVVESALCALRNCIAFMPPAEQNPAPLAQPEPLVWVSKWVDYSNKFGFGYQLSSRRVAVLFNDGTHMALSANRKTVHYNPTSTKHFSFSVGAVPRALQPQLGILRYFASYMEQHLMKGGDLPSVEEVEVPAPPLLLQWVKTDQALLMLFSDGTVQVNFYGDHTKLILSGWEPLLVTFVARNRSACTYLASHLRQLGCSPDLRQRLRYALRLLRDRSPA
Sequence of SAPK2a (Q16539 whole entry): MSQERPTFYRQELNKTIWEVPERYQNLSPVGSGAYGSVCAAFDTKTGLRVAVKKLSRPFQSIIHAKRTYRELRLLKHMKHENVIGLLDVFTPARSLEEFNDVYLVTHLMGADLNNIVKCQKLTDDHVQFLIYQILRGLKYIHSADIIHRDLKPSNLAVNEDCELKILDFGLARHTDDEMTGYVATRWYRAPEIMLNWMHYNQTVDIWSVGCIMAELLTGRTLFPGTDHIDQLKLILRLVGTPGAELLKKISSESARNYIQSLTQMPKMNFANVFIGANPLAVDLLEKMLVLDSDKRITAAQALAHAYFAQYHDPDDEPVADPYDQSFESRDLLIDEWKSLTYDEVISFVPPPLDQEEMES

Cc1ccc(-c2cc3ccccc3c(N)n2)cc1 [FX-9, 3-(p-Tolyl)isoquinolin-1-amine]
Kinase activity (% control) (PKBα): 98 % control | Kinase activity (% control) (CDK7/cyclinH/MAT1): 91 % control | activity at 5 µM (SEM cells): 1.2% | activity at 10 µM (SEM cells): 0.6% | Kinase activity (% control) (IGF-1R): 89 % control | Kinase activity (% control) (EphA5): 98 % control | Kinase activity (% control) (CDK9/cyclin T1): 86 % control | Kinase activity (% control) (SAPK2a): 98 % control | Proliferation compared to control cells (100%) (Jurkat cells [1]; 2.5 μM): 16.3% | IC50 (Jurkat cells [1]; Homo sapiens, read-out: IC50 based on proliferation): 1670 ± 30 nM | Kinase activity (% control) (PI3 Kinase (p110a/p85a)): 101 % control | Kinase activity (% control) (CK2α2): 95 % control | Kinase activity (% control) (IKKα): 91 % control | Kinase activity (% control) (MEK1): 90 % control | Kinase activity (% control) (TAK1): 87 % control | CK2 enzyme activity (recombinant human CK2α1; 10 μM FX-9, 10 μM ATP): not changed significantly | CK2 enzyme activity (recombinant human CK2α1; increasing concentrations, 10 μM ATP): No changes of CK2 enzyme activity | pAKT level (western blot) (pAKT): reduced | Kinase activity (% control) (PKG1α): 98 % control | Apoptosis (total of early apoptotic and late apoptotic and necrotic cells) (Jurkat cells [2]): 48.7% | Kinase activity (% control) (KDR): 83 % control | Kinase activity (% control) (Pim-1): 99 % control | Kinase activity (% control) (LOK): 101 % control | Proliferation compared to control cells (100%) (CEM cells; CEM, 2.5 μM): 24.1% | IC50 (CEM cells; Homo sapiens, CCRF-CEM, read-out: IC50 based on proliferation): 1940 ± 30 nM | Kinase activity (% control) (CDK6/cyclinD3): 103 % control | Kinase activity (% control) (EphB4): 83 % control | Kinase activity (% control) (CDK1/cyclinB): 97 % control | Kinase activity (% control) (Aurora-A): 92 % control | Kinase activity (% control) (mTOR): 100 % control | Kinase activity (% control) (Plk3): 99 % control | Kinase activity (% control) (CaMKI): 100 % control
